Measurements pooled from the literature.
Each line is one published result; the experiments were not run side by side.
Cell line: NCI-H322M
Observed: cell growth or viability

COc1ccc(-c2ccc(-c3ccc(C(=N)N)nc3)s2)cc1
GI50 (SRB): 1.59 µM

CCc1n(Cc2ccc3ccccc3n2)cc[n+]1Cc1ccc2ccccc2c1
TGI (SRB): 13.8 µM

COc1cccc(Oc2ccccc2NC(=O)CNC(=O)c2cccc3ccccc23)c1
GI50 (SRB; 48 h): 1.29 µM

O=C1NC(=NCc2cccs2)S/C1=C\c1ccc2ncccc2c1
IC50: > 10 µM

COc1ccc(C(=O)/C=C/c2cc3c(cc2Br)OCO3)cc1S(N)(=O)=O
GI50 (SRB; 48 h): 3.8 µM

COc1cc(-c2ccc(-c3ccc(C(=N)N)nc3)s2)cc(OC)c1OC
GI50 (SRB): 3.23 µM

S=C([S][Au-][P+](CCCCCC[P+]([Au-][S]C(=S)n1cccn1)(c1ccccc1)c1ccccc1)(c1ccccc1)c1ccccc1)n1cccn1
GI50 (SRB): 0.417 µM

O=C1NCCc2[nH]c(-c3ccncc3)cc21
IC50: > 10 µM

c1ccc2cc(Cn3cc[n+](Cc4ccc5ccccc5c4)c3)ccc2c1
TGI (SRB): 21.3 µM

COc1ccc(C(=O)/C=C/c2cccnc2)cc1S(N)(=O)=O
GI50 (SRB; 48 h): 12.3 µM

CCc1n(Cc2ccc3ccccc3n2)cc[n+]1Cc1ccc2ccccc2n1
TGI (SRB): 41.9 µM

Cc1cc(C)n(C(=S)[S][Au][PH](CCCCCC[PH]([Au][S]C(=S)n2nc(C)cc2C)(c2ccccc2)c2ccccc2)(c2ccccc2)c2ccccc2)n1
GI50 (SRB): 0.423 µM
